According to ChEMBL document CHEMBL1124534, “Synthesis, mechanism of action, and biological evaluation of mitosenes” (1989):
Converted amounts (≈) assume the structure as drawn.

Tests used:
Assay type in all cases: functional
A204 = assay: In vitro antitumor activity against A204 rhabdomyosarcoma tumor cell line was determined; conditions: Homo sapiens, read-out: ID50 (the source's name)
Method in brief: (§1)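 Cell growth inhibition in vitro measured by the PIT method, with mitomycin C as positive reference.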

L1210 = assay: In vitro antitumor activity against L1210 lymphocytic leukemia tumor cell line was determined; conditions: Mus musculus, read-out: ID50 (the source's name)
Method in brief: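 Inhibition of L1210 leukemia colony formation in vitro, with mitomycin C as positive reference.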

WiDr = assay: In vitro antitumor activity against WiDr colon carcinoma tumor cell line was determined; conditions: Homo sapiens, read-out: ID50 (the source's name); method in brief: as §1

| Compound | IC50 (A204) | IC50 (L1210) | IC50 (WiDr) |
| --- | --- | --- | --- |
| CCCC(=O)OCc1c2c(n3c1C(OC(=O)CCC)CC3)C(=O)C(C)=C(OC)C2=O (centres undefined) | 0.021 µg/mL (≈ 0.0503 µM) | > 0.64 µg/mL | 0.069 µg/mL (≈ 0.165 µM) |
| CCNC(=O)OCc1c2c(n3c1C(O)CCC3)C(=O)C(C)=C(OC)C2=O (centres undefined) | 0.05 µg/mL (≈ 0.138 µM) | 1.17 µg/mL (≈ 3.22 µM) | 0.251 µg/mL (≈ 0.693 µM) |
| CCOC(=S)SCc1c2c(n3c1CCC3)C(=O)C(C)=C(OC)C2=O | 0.585 µg/mL (≈ 1.6 µM) | > 6.4 µg/mL | 3.71 µg/mL (≈ 10.1 µM) |
| COC1=C(Br)C(=O)c2c(c(COC(C)=O)c3n2CCCC3OC(C)=O)C1=O (centres undefined) | 4.14 µg/mL (≈ 9.39 µM) | 1.12 µg/mL (≈ 2.54 µM) | 6.49 µg/mL (≈ 14.7 µM) |
| CCNC(=O)OCc1c2c(n3c1C(O)CC3)C(=O)C(C)=C(OC)C2=O (centres undefined) | 0.001 µg/mL (≈ 0.00287 µM) | 0.206 µg/mL (≈ 0.591 µM) | 0.051 µg/mL (≈ 0.146 µM) |

Results, then the molecule that gave them:

| IC50 (A204) | IC50 (L1210) | IC50 (WiDr) | Compound |
| --- | --- | --- | --- |
| < 0.1 µg/mL | 0.942 µg/mL (≈ 2.7 µM) | 0.18 µg/mL (≈ 0.517 µM) | CCNC(=O)OCc1c2c(n3c1C(O)CCC3)C(=O)C=C(OC)C2=O (centres undefined) |
| 2.6 µg/mL (≈ 9.87 µM) | 1.15 µg/mL (≈ 4.35 µM) | 2.6 µg/mL (≈ 9.87 µM) | COC1=CC(=O)c2c(c(CO)c3n2CCC3O)C1=O (centres undefined) |
| 0.115 µg/mL (≈ 0.36 µM) | 1.75 µg/mL (≈ 5.49 µM) | 0.287 µg/mL (≈ 0.899 µM) | COC1=CC(=O)c2c(c(COC(C)=O)c3n2CCCC3O)C1=O (centres undefined) |
